Assay results as given in ChEMBL document CHEMBL3826951, “Discovery of Benzocycloalkane Derivatives Efficiently Blocking Bacterial Virulence for the Treatment of Methicillin-Resistant S. aureus (MRSA) Infections by Targeting Diapophytoene Desaturase (CrtN)” (J Med Chem, 2016).
pIC50: −log10 of the molar value. ≈ marks a conversion by molar mass, not a printed value. Calls of active or inactive are those of the source. The calls are words filed in the database; no cut-off is given here.

Legend:
[1] = molecular target: T1, 4,4'-diapophytoene desaturase (4,4'-diaponeurosporene-forming) (Staphylococcus aureus (strain Newman), UniProt O07855); experiment: Inhibition of 6x-His-tagged Staphylococcus aureus diapophytoene desaturase expressed in Escherichia coli BL21 (DE3) using diapophytoene substrate after overnight incubation
T1 sequence (O07855 whole entry): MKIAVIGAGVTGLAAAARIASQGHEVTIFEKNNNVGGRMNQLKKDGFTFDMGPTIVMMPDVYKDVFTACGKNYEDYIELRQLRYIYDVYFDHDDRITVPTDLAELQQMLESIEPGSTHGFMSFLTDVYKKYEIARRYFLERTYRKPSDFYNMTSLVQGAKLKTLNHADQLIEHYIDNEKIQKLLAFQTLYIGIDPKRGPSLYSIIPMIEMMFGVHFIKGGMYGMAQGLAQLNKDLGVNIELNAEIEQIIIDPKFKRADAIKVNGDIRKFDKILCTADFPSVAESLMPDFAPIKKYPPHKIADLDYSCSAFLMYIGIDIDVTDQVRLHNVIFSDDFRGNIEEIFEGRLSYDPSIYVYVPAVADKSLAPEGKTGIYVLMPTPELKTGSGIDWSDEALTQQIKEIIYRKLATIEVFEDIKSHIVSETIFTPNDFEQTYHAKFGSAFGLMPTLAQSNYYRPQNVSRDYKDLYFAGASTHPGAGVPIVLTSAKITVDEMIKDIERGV

[2] = molecular target: T1, 4,4'-diapophytoene desaturase (4,4'-diaponeurosporene-forming); experiment: Inhibition of diapophytoene desaturase in Staphylococcus aureus Newman assessed as reduction in staphyloxanthin pigment formation after 48 hrs by spectrophotometry; set-up: species or system Staphylococcus aureus subsp. aureus str. Newman
[3] = Aqueous solubility of the compound in water after 24 hrs by HPLC method; type: physicochemical
How it was run: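 Excess solid stirred in pure water for 24 h, then filtered. Filtrate analysed by HPLC (10 µL injection). Concentration read against a calibration curve of peak area versus concentration, built from methanol solutions at 50–800 µg/mL.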

Trichophyton rubrum = experiment: Antifungal activity against naftifine-sensitive Trichophyton rubrum after 7 days by serial dilution method; type: functional
How it was run: (§1)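 Broth serial dilution in 96-well plates per NCCLS recommendations. Medium: RPMI 1640 buffered with 0.165 M MOPS. Fungi were ATCC strains or clinical isolates.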

Staphylococcus aureus [4] = experiment: Attenuation of Staphylococcus aureus Newman virulence in BALB/c mouse lethal infection model assessed as mouse survival administered ip every 12 hrs for 108 hrs followed by 2 x 10^7 CFU bacterial challenge after first 12 hrs of compound dosing measured 4 days post challenge; type: functional
How it was run: (§2)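 Female BALB/c mice, 6-8 weeks old, kept specific pathogen-free. Dosed ip at 50 or 200 mg/kg every 12 h for 108 h (4.5 d). Challenged 12 h after the first dose with 2 × 10^7 CFU S. aureus Newman. Mortality followed; n = 15; log-rank test.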

Staphylococcus aureus [5] = experiment: Sensitization of methicillin-resistant Staphylococcus aureus Mu 50 to H2O2-induced killing assessed as cell survival at 1 uM pre-incubated for 24 hrs before H2O2 exposure for 30 mins by serial dilution method (reference value: 30.67%); type: functional; settings: Mu50
Staphylococcus aureus [6] = experiment: Sensitization of methicillin-resistant Staphylococcus aureus Mu 50 to human whole blood assessed as cell survival at 1 uM after 6 hrs by serial dilution method (reference value: 16.11%); type: functional; settings: Mu50, 6 h
Staphylococcus aureus [7] = experiment: Sensitization of methicillin-resistant Staphylococcus aureus USA400 MW2 to human whole blood assessed as cell survival at 1 uM after 6 hrs by serial dilution method (reference value: 10.8%); type: functional; settings: MW2 USA400, 6 h
Staphylococcus aureus [8] = experiment: Sensitization of methicillin-resistant Staphylococcus aureus USA400 MW2 to H2O2-induced killing assessed as cell survival at 1 uM pre-incubated for 24 hrs before H2O2 exposure for 30 mins by serial dilution method (reference value: 14.17%); type: functional
Staphylococcus aureus [9] = experiment: Effect on methicillin-resistant Staphylococcus aureus USA300 LAC growth at 0.2 mM after overnight incubation by plate reader method; type: organism-based; settings: 200 µM
How it was run: (§3)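 DMSO stock (20 mM) diluted in TSB to final 0.2 or 0.05 mM, overlaid with paraffin, pre-warmed 4 h at 37 °C. Overnight cultures adjusted to OD600 ~1.0 and inoculated to final OD600 ≈ 0.05. DMSO-matched growth controls. Incubated overnight at 37 °C; OD600 read every 30 min.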

Staphylococcus aureus [10] = experiment: (§4) Attenuation of methicillin-resistant Staphylococcus aureus Mu 50 virulence in BALB/c mouse systemic infection model assessed as decrease in bacterial survival in liver at 50 mg/kg, ip administered every 12 hrs for 108 hrs followed by bacterial challenge after first 12 hrs of compound dosing measured 5 days post infection; type: functional, Mu50
How it was run: (§5)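 Female BALB/c mice, 6-8 weeks old. Dosed ip every 12 h for 108 h. Challenged with 100 µL at 12 h: 1.6 × 10^8 CFU Mu50 or 4 × 10^7 CFU USA400 MW2. Sacrificed 5 days post-infection. Livers and kidneys homogenised in PBS/0.1% Triton X-100, serially plated on TSA, CFU counted; two-tailed Mann-Whitney.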

Staphylococcus aureus [11] = experiment: as §4, with “USA400 MW2” for “Mu 50”, “kidney” for “liver”; type: functional; how it was run: as §5
Staphylococcus aureus [12] = experiment: as §4, with “of” for “of methicillin-resistant”, “Newman” for “Mu 50”, “kidney” for “liver”; type: functional
How it was run: (§6)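 Abscess model in female BALB/c mice, 6-8 weeks old. Dosed ip every 12 h for 108 h; retro-orbital challenge with 1 × 10^7 CFU Newman in 100 µL at 12 h. Sacrificed day 5. Kidneys and hearts homogenised in PBS plus 0.1% Triton X-100 and plated on TSA for CFU. n = 13; two-tailed Mann-Whitney.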

Staphylococcus aureus [13] = experiment: Effect on methicillin-resistant Staphylococcus aureus USA400 MW2 growth at 0.05 mM after overnight incubation by plate reader method; type: organism-based; settings: 50 µM; how it was run: as §3
Trichophyton verrucosum = experiment: Antifungal activity against naftifine-sensitive Trichophyton verrucosum after 7 days by serial dilution method; type: functional; how it was run: as §1
Staphylococcus aureus [14] = experiment: Attenuation of Staphylococcus aureus Newman virulence in BALB/c mouse lethal infection model assessed as mouse survival administered ip every 12 hrs for 108 hrs followed by 2 x 10^7 CFU bacterial challenge after first 12 hrs of compound dosing measured 8 days post challenge; type: functional; how it was run: as §2
Staphylococcus aureus [15] = experiment: Sensitization of Staphylococcus aureus Newman to human whole blood assessed as cell survival at 1 uM after 6 hrs by serial dilution method (reference value: 26.67%); type: functional
Staphylococcus aureus [16] = experiment: Sensitization of Staphylococcus aureus Newman to H2O2-induced killing assessed as cell survival at 1 uM pre-incubated for 24 hrs before H2O2 exposure for 30 mins by serial dilution method (reference value: 30.43%); type: functional
Staphylococcus aureus [17] = experiment: as §4, with “of” for “of methicillin-resistant”, “Newman” for “Mu 50”, “heart” for “liver”; type: functional; how it was run: as §6
Staphylococcus aureus [18] = experiment: as §4, with “kidney” for “liver”; type: functional, Mu50; how it was run: as §5
[19] = molecular target: T2, 4,4'-diapophytoene desaturase (4,4'-diaponeurosporene-forming) (Staphylococcus aureus (strain Newman)) (UniProt O07855); experiment: Inhibition of diapophytoene desaturase in Staphylococcus aureus Newman assessed as 4,4'-diapophytoene formation by HPLC method; settings: Staphylococcus aureus subsp. aureus str. Newman
T2 sequence (whole entry): T1 sequence (O07855 whole entry)

Staphylococcus aureus [20] = experiment: Effect on Staphylococcus aureus Newman growth at 0.2 mM after overnight incubation by plate reader method; type: organism-based; settings: 200 µM; how it was run: as §3
Nannizzia gypsea = experiment: Antifungal activity against naftifine-sensitive Microsporum gypseum after 7 days by serial dilution method; type: functional; how it was run: as §1
Staphylococcus aureus [21] = experiment: Sensitization of methicillin-resistant Staphylococcus aureus USA300 LAC to human whole blood assessed as cell survival at 1 uM after 6 hrs by serial dilution method (reference value: 12.17%); type: functional; settings: LAC USA300, 6 h
Staphylococcus aureus [22] = experiment: Effect on methicillin-resistant Staphylococcus aureus Mu 50 growth at 0.05 mM after overnight incubation by plate reader method; type: organism-based, Mu50; settings: 50 µM; how it was run: as §3
Staphylococcus aureus [23] = experiment: as §4, with “in kidney” for “in liver”, “at 200” for “at 50”; type: functional, Mu50; how it was run: as §5
Staphylococcus aureus [24] = experiment: Sensitization of methicillin-resistant Staphylococcus aureus USA300 LAC to H2O2-induced killing assessed as cell survival at 1 uM pre-incubated for 24 hrs before H2O2 exposure for 30 mins by serial dilution method (reference value: 15.83%); type: functional
Staphylococcus aureus [25] = experiment: as §4, with “USA400 MW2” for “Mu 50”, “kidney” for “liver”, “200” for “50”; type: functional; how it was run: as §5
Staphylococcus aureus [26] = experiment: as §4, with “USA400 MW2” for “Mu 50”, “burden” for “survival”; type: functional; how it was run: as §5
[27] = system: Trichophyton mentagrophytes; experiment: Antifungal activity against naftifine-sensitive Trichophyton mentagrophytes after 7 days by serial dilution method; type: functional; how it was run: as §1

Structure (SMILES): CN(C/C=C/c1ccc(Br)cc1)Cc1ccc2c(c1)CCCCC2.Cl
- pIC50 [1]: 6.39
- pIC50 [2]: 8.11
- solubility at 24 h [3]: 570 µg/mL

Structure (SMILES): Cc1cccc(/C=C/CN(C)Cc2ccc3c(c2)CCCCC3)c1
- pIC50 [2]: 6.11

Structure (SMILES): CN(C/C=C/c1ccccc1)Cc1ccc2c(c1)CCC2
- pIC50 [2]: 6.09

Structure (SMILES): C/C(=C\c1ccccc1)CN(C)Cc1ccc2c(c1)CCCCC2
- pIC50 [2]: < 5.00

Structure (SMILES): C/C=C/CN(C)Cc1ccc2c(c1)CCCCC2
- pIC50 [2]: < 4.30

Structure (SMILES): CN(C/C=C/c1ccc(F)cc1)Cc1ccc2c(c1)CCCCC2
- pIC50 [2]: 7.40

Structure (SMILES): COc1ccc(/C=C/CN(C)Cc2ccc3c(c2)CCCC3)cc1
- pIC50 [2]: 7.91

Structure (SMILES): CN(C/C=C/c1ccccc1[N+](=O)[O-])Cc1ccc2c(c1)CCCCC2
- pIC50 [2]: < 5.30

Structure (SMILES): COc1ccc(/C=C/CN(C)Cc2ccc3c(c2)CCCCC3)cc1.Cl
- MIC=<80 (Trichophyton rubrum): 8 µg/mL
- Survival (Staphylococcus aureus [4]): 83%
- survival at 1 µM (Staphylococcus aureus [5]): 4.44%
- survival at 1 µM (Staphylococcus aureus [6]): 0.4%
- survival at 1 µM (Staphylococcus aureus [7]): 0.2%
- survival at 1 µM (Staphylococcus aureus [8]): 0.96%
- Activity (Staphylococcus aureus [9]): Non-toxic
- Activity (Staphylococcus aureus [10]): 2.44 log10CFU
- Activity (Staphylococcus aureus [11]): 99.5%
- Activity (Staphylococcus aureus [12]): 1.17 log10CFU
- Activity (Staphylococcus aureus [13]): Non-toxic
- MIC=<80 (Trichophyton verrucosum): 8 µg/mL
- Survival (Staphylococcus aureus [14]): >60%
- survival at 1 µM (Staphylococcus aureus [15]): 1.83%
- survival at 1 µM (Staphylococcus aureus [16]): 0.83%
- Activity (Staphylococcus aureus [17]): 1.62 log10CFU
- solubility at 24 h [3]: 4240 µg/mL
- Activity (Staphylococcus aureus [18]): 0.99 log10CFU
- inhibition [19]: Active
- Activity (Staphylococcus aureus [20]): Non-toxic
- MIC=<80 (Nannizzia gypsea): 16 µg/mL
- survival at 1 µM (Staphylococcus aureus [21]): 0.95%
- Activity (Staphylococcus aureus [22]): Non-toxic
- Activity (Staphylococcus aureus [23]): 2.27 log10CFU
- survival at 1 µM (Staphylococcus aureus [24]): 0.98%
- Activity (Staphylococcus aureus [25]): 99.5%
- Activity (Staphylococcus aureus [26]): 3.87 log10CFU
- MIC=<80 [27]: 8 µg/mL

Structure (SMILES): CN(C/C=C/c1ccc(C(F)(F)F)cc1)Cc1ccc2c(c1)CCCCC2
- pIC50 [2]: 8.00

Structure (SMILES): CN(C/C=C/c1ccc(Br)cc1)Cc1ccc2c(c1)CCCC2.Cl
- pIC50 [1]: 6.35
- pIC50 [2]: 8.89
- solubility at 24 h [3]: 2100 µg/mL

Structure (SMILES): CN(CC#Cc1ccccc1)Cc1ccc2c(c1)CCCCC2
- pIC50 [2]: < 5.90

Structure (SMILES): CN(C/C=C/c1ccccc1)Cc1ccc2c(c1)CCCC2
- pIC50 [2]: 6.22

Structure (SMILES): CN(C/C=C/c1ccc(C(F)(F)F)cc1)Cc1ccc2c(c1)CCCC2.Cl
- pIC50 [1]: 6.30
- pIC50 [2]: 8.72
- solubility at 24 h [3]: 690 µg/mL

Structure (SMILES): CC(=O)N1CCN(c2ccc(OCC3COC(Cn4ccnc4)(c4ccc(Cl)cc4Cl)O3)cc2)CC1 (stereo not drawn) [KETOCONAZOLE]
- MIC=<80 (Trichophyton rubrum): 0.5 µg/mL (≈ 0.941 µM)
- MIC=<80 (Trichophyton verrucosum): 0.0625 µg/mL (≈ 0.118 µM)
- MIC=<80 (Nannizzia gypsea): 2 µg/mL (≈ 3.76 µM)
- MIC=<80 [27]: 0.0625 µg/mL (≈ 0.118 µM)

Structure (SMILES): CN(C/C=C/c1cccc([N+](=O)[O-])c1)Cc1ccc2c(c1)CCCCC2
- pIC50 [2]: < 6.00

Structure (SMILES): CN(C/C=C/c1ccco1)Cc1ccc2c(c1)CCCCC2
- pIC50 [2]: < 5.60

Structure (SMILES): C[C@@H](c1ncncc1F)[C@](O)(Cn1cncn1)c1ccc(F)cc1F [VORICONAZOLE]
- MIC=<80 (Trichophyton rubrum): 0.03125 µg/mL (≈ 0.0895 µM)
- MIC=<80 (Trichophyton verrucosum): 0.03125 µg/mL (≈ 0.0895 µM)
- MIC=<80 (Nannizzia gypsea): 0.25 µg/mL (≈ 0.716 µM)
- MIC=<80 [27]: 0.03125 µg/mL (≈ 0.0895 µM)

Structure (SMILES): CN(C/C=C/c1ccc(Cl)cc1)Cc1ccc2c(c1)CCCC2
- pIC50 [2]: 7.89
